Hits are enriched below; roughly 2.5% of the tested compounds scored in any of these assays.
Insulin prom up = insulin promoter activators in MIN6 cells, imaging, high-content screening, mouse beta cells; AID 1625, 2009; z-score at 5 µM; 190,000 compounds, 0.3% hits; MIN6 insulin promoter-GFP reporter; hits give high values;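 active means z-score above 3 at 5 µM with at least 500 cells counted in the well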
INS promoter inh = inhibitors of insulin promoter-driven GFP, primary screen, imaging, TRM-6 cells (human fetal islet line), eGFP reporter, cell count; 130,000 compounds, 0.9% hits; reporter expression induced with tamoxifen; inhibition, % at 2 µM;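 active means inhibition above the mean plus 3 SD, with well images judged a real hit on visual review, cut at about 60% in these data, passing the limit was not always enough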
NPY Y2 blocker = NPY-Y2 receptor antagonists, primary screen, cell-based; Neuropeptide Y receptor type 2 (Homo sapiens), P49146; NPY-Y2 expressing cells, antagonist mode; inhibition, % at 2.7 µM; 140,000 compounds, 0.99% hits; AID 793, 2007; in the data active means inhibition above about 17%
Target sequence (P49146 whole entry, looked up): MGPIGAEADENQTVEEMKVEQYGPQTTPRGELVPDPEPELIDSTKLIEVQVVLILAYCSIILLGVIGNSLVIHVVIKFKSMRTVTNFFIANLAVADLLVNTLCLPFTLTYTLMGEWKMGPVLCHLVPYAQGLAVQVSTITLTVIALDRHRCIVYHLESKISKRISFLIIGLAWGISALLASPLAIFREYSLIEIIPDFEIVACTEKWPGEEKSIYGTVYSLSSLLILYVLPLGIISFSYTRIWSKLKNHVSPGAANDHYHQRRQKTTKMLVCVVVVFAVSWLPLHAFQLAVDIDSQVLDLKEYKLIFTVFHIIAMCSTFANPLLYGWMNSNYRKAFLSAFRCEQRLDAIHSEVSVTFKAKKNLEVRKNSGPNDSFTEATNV
NPY2 pot ag = NPY-Y2 potentiators or agonists, primary screen, cell-based; cells expressing NPY-Y2, potentiator/agonist read-out; activation, % at 3.6 µM; 220,000 compounds, 0.45% hits; AID 1359, 2008; in the data active means activation above about 27%;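 further: cells stimulated with NPY near EC25 plus isoproterenol at EC100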
NPY-Y1 antag = NPY-Y1 receptor antagonists, primary screen, cell-based. 200,000 compounds, 1% hits. inhibition, % at 3.6 µM. HEK293-CNG Y1 cells, membrane potential fluorescence; NPY at EC95, then isoproterenol;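 active means inhibition above the campaign mean inhibition of all tested compounds plus 3 SD, cut at about 20% in these data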
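Material: HEK293 Y1/CNG channel cell line; also added: NPY (25 nM), isoproterenol (1 µM), Ro 20-1724 (25 µM); doses: one concentration, 3.6 µM, in 0.4% DMSO; schedule: compound incubation 1 h at room temperature, readout 45 min post-stimulation; technique: membrane potential fluorescence; measure: fluorescence ratio normalized to % inhibition between controls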
NPY1 pot ag = NPY-Y1 receptor potentiators or agonists, primary screen, cell-based | activation, % at 3.6 µM | 220,000 compounds, 0.37% hits | Neuropeptide Y receptor type 1 (Homo sapiens), P25929 | NPY-Y1 expressing cells, potentiator/agonist activation; in the data active means activation above about 33%, passing the limit was not always enough;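 further: cells stimulated with NPY at EC10 then isoproterenol at EC100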
Numbers stand for hits; 0 = inactive; - = no result given.

SMILES	Insulin prom up	INS promoter inh	NPY Y2 blocker	NPY2 pot ag	NPY-Y1 antag	NPY1 pot ag
COc1ccccc1-c1nc(-c2ccncc2)no1	0	0	0	0	0	0
CCOc1cccc2sc(NN)nc12	0	0	-	0	0	38
CCOC(=O)c1ccc(N2C(=O)c3n[nH]c(C)c3C2c2cccnc2)cc1 (configuration not stated)	0	0	0	0	0	0
Cc1occc1C(=O)NNC(=O)c1ccccc1F	0	0	-	0	0	0
COc1cc(C)nc(N2CCCC(C(=O)Nc3cccc(Cl)c3C)C2)n1 (configuration not stated)	3.9	-	0	0	0	0
CCCC(=O)c1c(C)c2ccccc2n1C	3	0	0	0	0	0
CC1CN(Cc2nc3c(c(=O)n(C)c(=O)n3C)n2CCc2ccccc2)CC(C)O1 (configuration not stated)	-	76	0	0	0	0
Cc1csc(=Nc2cccnc2)n1CC1CCCCC1	0	0	0	0	0	0
CN1CCN(/C=N/c2c(C#N)cnn2C)CC1	0	0	0	0	0	0
CCCCCCCn1c(=O)c(C(=O)OC)c(N)c2ccccc21	0	-	-	0	-	0
O=c1c2ccccc2c(C=Nc2ccccc2O)c(O)n1-c1nccs1	4.3	-	-	0	-	0
O=C(OCC(=O)N1CCN(C(=O)c2ccco2)CC1)c1ccccc1OCc1ccccc1	12	0	0	0	0	0
CCOc1ccc(C(O)C(CN2CCOCC2)c2ccccc2)cc1 (configuration not stated)	0	0	0	0	0	0
Cc1ccc(NCCc2ccc(C)nc2)cc1	0	75	0	0	0	0
O=C(c1cc([N+](=O)[O-])ccc1N1CCCCC1)N1CCCC1	0	0	0	0	0	0
O=[N+]([O-])c1cccnc1NCc1cccs1	0	0	-	0	0	0
O=C1NC2=C(CCc3ccccc32)C(c2ccccc2)N1 (configuration not stated)	0	61.1	0	0	0	0
COc1ccc2c(c1)-c1c(sn(-c3ccc(OC)c(OC)c3)c1=S)C(C)(C)N2	0	0	0	38	0	53
O=S(=O)(Nc1cccc2c1ccc1cccn12)c1cccs1	0	0	0	0	0	0
CCNc1nc(NCC)nc(N(CC)C(N)=S)n1	0	-	-	0	-	0
O=c1[nH]c(CN2CCN(Cc3ccc4c(c3)OCO4)CC2)nc2sc3c(c12)CCC3	3.5	-	-	-	-	-
CNC(=O)NC(=O)C(C)OC(=O)CCCSc1nc2ccccc2s1 (configuration not stated)	0	0	0	0	0	0
COc1ccc(-c2nnc(SCC(=O)NCc3cccs3)n2CC(C)C)cc1	-	0	0	0	0	0
CC1=C(C(=O)OCC2CCCO2)C(c2ccccc2)C2=C(CC(C)(C)CC2=O)N1 (configuration not stated)	0	0	-	0	0	0
CC(=O)Nc1nonc1-c1nc2ccccc2n1CCC(C)C	0	-	18	0	43	0
SMILES	Insulin prom up	INS promoter inh	NPY Y2 blocker	NPY2 pot ag	NPY-Y1 antag	NPY1 pot ag
CCOCC(=O)Nc1c(C(=O)Nc2ccc3c(c2)OCCO3)oc2ccccc12	0	0	-	0	0	0
CCN1/C(=C\C=C(C(C)=O)C(C)=O)Sc2ccccc21	7.73	0	-	0	0	0
COc1cc2c(cc1OC)C(C(=O)N1CCN(c3ccccc3)CC1)C(c1cccs1)N(C)C2=O (configuration not stated)	0	0	0	0	0	0
C=CCNS(=O)(=O)c1ccc(N2C(=O)c3ccccc3C2=O)cc1	0	-	-	0	0	0
CC(C)NC(=O)NC(=O)COC(=O)c1cccc(S(=O)(=O)N2CCCCC2)c1	4.6	0	0	0	0	0
Cc1cc(N(CCO)CCO)ccc1N=Nc1cc(F)ccc1F	0	-	-	69.0	0	62.3
Cc1ccccc1OCC(O)CN(Cc1ccccc1O)C1CCCCC1 (configuration not stated)	0	-	-	0	20	0
COCCN1C(=O)c2oc3cc(C)c(C)cc3c(=O)c2C1c1cccc(O)c1 (configuration not stated)	-	0	0	0	0	0
Cc1cc2c(OCC(O)CNC3CCCCC3)cccc2[nH]1 (configuration not stated)	0	0	-	103.0	0	110.3
Oc1ccc(N=Nc2c(O)ccc3ccccc23)cc1	0	0	0	82	0	87
COCCNC(=S)N/N=C(\C)c1ccc2cc(OC)ccc2c1	3.4	0	0	0	0	0
Cc1ccc(Nc2nc3c([nH]2)c(=O)n(C)c(=O)n3C)cc1	3.3	0	0	0	0	0
O=C(Nc1nc2ccccc2s1)C1CC(=O)N(c2ccc(Br)cc2)C1 (configuration not stated)	-	66.7	0	0	0	0
CCC(=O)Nc1nc(-c2ccc3c(c2)CC(C)N3S(C)(=O)=O)cs1 (configuration not stated)	0	-	-	0	0	0
CCCCCn1c(CN2CC(C)OC(C)C2)nc2c1c(=O)n(C)c(=O)n2C (configuration not stated)	0	0	0	0	0	0
O=C(COc1ccc(Cl)cc1)NCc1nnc(SCC(=O)NC2CCCCC2)o1	3.3	0	0	0	0	0
OC(COc1ccccc1)CN1CCCCCC1 (configuration not stated)	0	0	-	0	0	0
O=S(=O)(Nc1ncnc2sc3c(c12)CCC3)c1ccc(Cl)s1	0	0	0	46.1	0	51.9
COc1ccc(Cl)cc1-c1nc(-c2ccncc2)no1	0	81.0	0	0	0	0
Cc1cccc2sc(NNC(=O)c3ccc(S(=O)(=O)N4CCc5ccccc5C4)cc3)nc12	0	70.7	0	0	0	0
CCC(C)(C(=O)NC1CCCCC1)N(Cc1cccs1)C(=O)Cc1cccs1 (configuration not stated)	-	0	39	0	59	0
CCOC(=O)CNC(=O)c1cn(C)c(=O)c2cc(OC)c(OC)cc12	3.2	-	0	0	0	0
Cc1ccc2c(c1)C(c1ccc(F)cc1)N(C(=O)c1cc3ccccc3oc1=O)CC(=O)N2 (configuration not stated)	0	0	0	0	0	0
O=C(Cc1ccccc1)Nc1nc(-c2cccc([N+](=O)[O-])c2)cs1	0	-	0	0	0	0
CC1CC(C)(C)N(C(=O)CSc2ccc(-c3ccc(F)cc3)nn2)c2ccccc21 (configuration not stated)	0	0	0	0	0	0
CCc1ccc(NC(=O)COC(=O)C2(c3ccc(Cl)cc3)CCCC2)cc1	0	-	0	0	0	0
Cc1ccc(C)c(N2CCN(Cc3nnnn3C3CCCCC3)CC2)c1	0	0	0	0	0	0

Screens from PubChem BioAssay.
